Test results published in PMC4553143 (Circulation research, 2015).

How the values were obtained:
CMy-Tg mice [1] = assay: Heart and serum markers and histology in CD8+ T cell-mediated myocarditis; assay type: in vivo, mouse; settings: CMy-Tg mice 5 days post transfer of 3.5 × 10^6 OT-1 CD8+ T cells
Outline: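 CMy-Tg (n = 12) and WT (n = 4) mice received 3.5 × 10^6 OT-1 CD8+ T cells. PBS vehicle or dexamethasone (0.75 mg/kg) i.p. on days 1–4. Hearts and serum collected at day 5. Heart granzyme B and cleaved caspase-3 measured by Western blot, normalized to GAPDH. Serum granzyme B, interferon-γ and cardiac troponin-I assayed. P values versus vehicle of each strain.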

granzyme B activity [2] = assay type: in vivo, mouse
Outline: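 Male CMy-Tg and C57BL/6 WT mice (10–12 weeks) received OT-1 CD8+ T cells i.p. in PBS (2.0, 3.5 or 5.0 × 10^6). Dexamethasone 0.75 mg/kg or PBS i.p. daily, days 1–4. Day 4: probe i.v. (50 μL, 1 μmol/L in PBS) or ProSense 680 (2 nmol/150 μL). After 24 h: FMT-CT under anaesthesia; ex vivo FRI, 680 nm channel.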

CMy-Tg mice [3] = assay: Survival study in CD8+ T cell-mediated myocarditis; assay type: in vivo, mouse; settings: 0.75 mg/kg i.p. for 4 days; 2.0 × 10^6 OT-1 cells; n = 8
Outline: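 Male CMy-Tg and WT C57BL/6 mice (10–12 weeks) received 2.0, 3.5 or 5.0 × 10^6 OT-1 CD8+ T cells i.p. in PBS. Dexamethasone 0.75 mg/kg/day, freshly dissolved in sterile PBS, given i.p. in 100 μL on days 1–4 after cell transfer; controls received PBS. Survival followed for 28 days; Kaplan–Meier analysis, n = 8 per group.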

[4] = test system: OT-1 CD8+ T cells / CMy-Tg cardiomyocytes; assay: Granzyme B expression in OT-1 CD8+ T cells and co-cultures in vitro; assay type: cell-based, mouse
chymotrypsin = assay: Enzymatic assay of nanoprobe activation; assay type: biochemical; settings: chymotrypsin 0.01 mg/mL, 82-fold excess activity; n = 3
granzyme B activity [5] = assay: Ex vivo FRI in cardiac myosin-induced experimental autoimmune myocarditis; design: species or system mouse; settings: 24 hours post probe injection, 21 days after immunization
Outline: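 Balb/cByJ mice were immunized with a murine α-myosin H chain-derived peptide (n = 16); controls received PBS instead (n = 4). Granzyme B-sensitive probe given i.v. on day 20. One day later, excised hearts and sections were imaged by microscopic ex vivo FRI in the 680 nm channel. Exposure: 1 min for tissue, 30 min for heart sections.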

[6] = molecular target: T1, granzyme B in lysates of CD8+ T cells (Mus musculus, UniProt P04187); assay: Probe activation by lysates of CD8+ T cells; assay type: biochemical
T1 sequence (P04187 21-247): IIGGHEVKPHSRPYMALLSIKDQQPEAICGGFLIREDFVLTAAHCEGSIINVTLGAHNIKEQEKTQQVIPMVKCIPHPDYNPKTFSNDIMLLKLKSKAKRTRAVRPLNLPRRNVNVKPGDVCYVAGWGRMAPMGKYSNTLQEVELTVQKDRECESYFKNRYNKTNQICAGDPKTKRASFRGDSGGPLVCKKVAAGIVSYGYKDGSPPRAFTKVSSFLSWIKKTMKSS

Row | Compound | serum concentrations of granzyme B, interferon-γ, and cardiac troponin-I (CMy-Tg mice [1]) | protein levels of granzyme B and active caspase-3 in hearts (CMy-Tg mice [1]; Western blot) | granzyme B activity, fluorescence intensities in hearts (granzyme B activity [2]; dexamethasone administration in vivo, vehicle 504±263, P=0.002) | survival of CMy-Tg mice (CMy-Tg mice [3]) | granzyme B protein concentrations in OT-1 CD8+ T cells and their culture medium ([4]; 48 hours of anti-CD3 stimulation) | probe signals colocalized with granzyme B activity ([4]; CMy-Tg cardiomyocytes co-cultured with OT-1 CD8+ T cells, confocal microscopy) | probe activation on incubation with chymotrypsin (chymotrypsin) | signals from the probe in heart tissues and sections, EAM Balb/cByJ vs WT mice (granzyme B activity [5]) | fluorescent signal from the probe incubated with lysates ([6]; lysates of Balb/c WT CD8+ T cells stimulated with anti-CD-3, 48 hours) | fluorescent signal from the probe incubated with lysates ([6]; lysates of granzyme B-deficient CD8+ T cells) | signal compared with ProSense 680 (granzyme B activity [2]; CD8+ T cell-mediated myocardial injury model)
1 | C[C@@H]1C[C@H]2[C@@H]3CCC4=CC(=O)C=C[C@]4(C)[C@@]3(F)[C@@H](O)C[C@]2(C)[C@@]1(O)C(=O)CO [dexamethasone] | limited these increases | reduced these concentrations | 194±77 fluorescence intensities | survived for 28 days | did not mute this rise | decreased the probe signals |  |  |  |  | 
2 | GIEFDSGGC [granzyme B-sensitive nanoprobe] |  |  |  |  |  |  | activation comparable in intensity to Granzyme B | higher signals | increased above baseline after 48 hours | did not demonstrate a comparable increase | substantially higher signal
